Published values collected from several papers.
Lines come from different studies, so protocols differ.
PAK5: Serine/threonine-protein kinase PAK 5 (PAK5, Homo sapiens, UniProt Q9P286)
ALOX12: Polyunsaturated fatty acid lipoxygenase ALOX12 (ALOX12, Homo sapiens, UniProt P18054)

Compound | target | assay | test system | setting | measurement | value
O=C(Nc1cccnn1)N1CCN([C@@H]2CCOc3cc(C(F)(F)F)ccc32)CC1 | Apelin receptor (APLNR, Homo sapiens, UniProt P35414) | ligand displacement | – | 20 µM | inhibition | -1%
Cn1cc(-c2cccc(N3CCc4c(sc5c4CC(C)(C)C5)C3=O)c2CO)cc(Nc2ccncn2)c1=O | Phosphatidylinositol 4-phosphate 3-kinase C2 domain-containing subunit alpha (PIK3C2A, Homo sapiens, UniProt O00443) | enzyme activity, inhibitor | – | 1 µM | inhibition | 0%
C#Cc1n[nH]c2c(-c3cn([C@@H](C)c4ccccn4)c(=O)[nH]c3=O)cc(F)cc12 | PAK5 | enzyme activity, inhibitor | – | 0.1 µM | inhibition | 5.1%
CCN(CC)CCCC[C@H](NC(=O)[C@H](CC(C)C)NC(=O)[C@H](C)NC(=O)[C@H](Cc1ccccc1)NC(=O)c1ccc(C(C)(C)C)cc1)C(=O)N[C@@H](CO)C(=O)OC | Nociceptin receptor (OPRL1, Homo sapiens, UniProt P41146) | ligand displacement, radioligand | – | 10 µM | remaining binding | 76.8%
Cn1cc(-c2cc(F)cc(N3CCn4c(cc5c4CCCC5)C3=O)c2CO)cc(Nc2ccc(N3CCN(C4COC4)CC3)cn2)c1=O | Phosphatidylinositol 3-kinase catalytic subunit type 3 (PIK3C3, Homo sapiens, UniProt Q8NEB9) | enzyme activity, inhibitor | – | 0.1 µM | inhibition | -1%
COc1cc(Nc2ncc(F)c(Nc3ccc4c(n3)NC(=O)C(C)(C)O4)n2)cc(OC)c1OC | Serine/threonine-protein kinase PLK4 (PLK4, Homo sapiens, UniProt O00444) | binding | – | 10 µM | inhibition | 100%
C#Cc1n[nH]c2c(-c3cn([C@@H](C)c4ccccc4)c(=O)[nH]c3=O)cc(F)cc12 | PAK5 | enzyme activity, inhibitor | – | 0.1 µM | inhibition | 4.5%
Nc1ncc(-c2nc(N3CCOCC3)nc(N3CCOCC3)n2)c(C(F)F)n1 | cGMP-inhibited 3',5'-cyclic phosphodiesterase 3A (PDE3A, Homo sapiens, UniProt Q14432) | enzyme activity, inhibitor | – | 10 µM | remaining activity | 39.1%
C=C(C)[C@@H]1CCC(C)=C[C@H]1c1c(O)cc(CCC)cc1O | ALOX12 | enzyme activity in cells, inhibitor | PMNL | 10 µM | remaining activity | 110%
Cc1nn(C)cc1-c1nc2c(N3CCN(Cc4ccc(Cl)cc4)CC3)c(Cl)cnc2[nH]1 | Rhodopsin kinase GRK1 (GRK1, Homo sapiens, UniProt Q15835) | binding, competition with immobilised ligand | – | 1 µM | remaining binding | 100%
CCCCCc1cc(O)c(C/C=C(\C)CCC=C(C)C)c(O)c1 | ALOX12 | enzyme activity in cells, inhibitor | PMNL | 10 µM | remaining activity | 152%
COc1ncccc1-c1cnn2ccc(N3CCN(C(=O)OC(C)C)CC3)nc12 | Mitogen-activated protein kinase kinase kinase 13 (MAP3K13, Homo sapiens, UniProt O43283) | binding, competition with immobilised ligand | – | 1 µM | remaining binding | 98%
